Where “and” joins values, the source holds several entries; their conditions need not be identical. Equal entries are not always repeated. Where two headings read alike, the source gives them in different places.
Legend:
[1] = test system: insulin receptors on MDCK cells; assay: [125I]insulin binding to basal or apical surface of MDCK cells; design: species or system canine; conditions: Hepes buffer, 15 C
MDCK cells = format: in vitro ADME, canine
Procedure, shortened: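 MDCK monolayers on nitrocellulose Millicell filters, 5–7 d after plating (1.8–2.0×10^6 cells/well at confluence). Both sides washed with PBS pH 7.4. Chloramine-T-iodinated EGF tracer added to one side at 4°C, then held at 4, 15 or 37°C, with [14C]inulin (50,000 cpm) as leak marker. In a second format, tracer was bound basally 2.5 h at 4°C, washed, and moved to 37°C. Triplicate wells, mean ± SD.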

[2] = molecular target: T1, EGF receptor on MDCK cells (Canis lupus familiaris, UniProt A0A8I3RYJ5); format: binding, canine; conditions: for EGF bound, % of the total tracer added: 4 C, 50,000 cpm [125I]EGF
Procedure, shortened: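 Confluent MDCK filter monolayers (1.8–2.0×10^6 cells/well) washed three times with cold PBS. Hepes buffer (50 mM Hepes, 1% BSA, pH 7.4) added both sides. 50,000 cpm [125I]EGF (194 µCi/µg) plus unlabeled EGF 1–200 ng/ml applied to apical or basal side. Incubated 6 h at 4°C, then washed. Filters excised and gamma-counted. Scatchard analysis.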

[3] = Diffusion across nitrocellulose filter of empty chambers; format: in vitro ADME; conditions: empty chamber, nitrocellulose filter without cells; 2 h; ~50,000 cpm tracer
[4] = molecular target: T1, EGF receptor on MDCK cells; format: cell-based, canine
Procedure, shortened: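 MDCK monolayers on 0.45-µm nitrocellulose filter chambers, used 5–7 d after plating. Hepes buffer pH 7.4. 50,000 cpm (0.137 ng) chloramine-T-iodinated EGF plus 50,000 cpm [14C]inulin leakage marker added apically or basally. Opposite side sampled every 30 min with buffer replacement. Cumulative counts expressed as % of tracer added. Antibody 1:100 preincubated basally 60 min at 37°C, sampled over 4.5 h. Triplicate wells.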

EGF bound, % of the total tracer added ([2]; apical surface of MDCK cells) | EGF bound, % of the total tracer added ([2]; basal surface of MDCK cells, binding maximal within 4 h) | Concentration of cold EGF that inhibited binding by 50% ([2]; basal surface of MDCK cells, 6 h at 4 C, competition with [125I]EGF) | Effect of unlabeled EGF on transport of tracer EGF, basal-to-apical ([4]; 0.85 nM (5 ng/ml) unlabeled EGF) | Effect of unlabeled EGF on transcytosis of labeled EGF, apical-to-basal ([4]; 110 nM cold EGF) | Effect of unlabeled EGF on transcytosis of labeled EGF, basal-to-apical ([4]; 110 nM unlabeled EGF) | Substance | Binding of insulin [1] | Transport in either direction (in words) (MDCK cells; MDCK monolayer, basal-to-apical and apical-to-basal) | Transport of EGF basal-to-apical at 4 C (in words) (MDCK cells; 4 C versus 37 C, mean of triplicate wells) | Transport of EGF basal-to-apical at 15 C (in words) (MDCK cells; 15 C versus 37 C, mean of triplicate wells) | Transport in the apical-to-basal direction (in words) (MDCK cells; MDCK monolayer) | Time to appearance of EGF at the apical surface after warming (MDCK cells; pre-bound tracer on basal surface, warmed from 4 C to 37 C) | Diffusion across the membrane, % of the total added [3]
– | – | – | – | – | – | insulin | failed to detect binding | not observed | – | – | – | – | –
< 1% and 0.8% | 6.5% and ~ 6% | 5 ng/mL | substantial de- crease | no effect | completely inhibited | epidermal growth factor [EGF] | – | – | even further decreased | markedly decreased | No transport | ≤ 15 min | 22%

Source: article PMC2114648 (The Journal of Cell Biology, 1987)
